From PubChem
In the library only some 1.4% were active in any assay of this set; here they are far more common.
Tb MetRS inh – blocks T. brucei methionyl-tRNA synthetase activity; purified T. brucei MetRS, ATP depletion, Kinase-Glo luminescence; inhibition, % at 11.9 µM; 360,000 compounds, 0.4% hits;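 active = inhibition above a per-plate cutoff of the control wells' mean inhibition plus 3 SD, cut at about 5.5% in these data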;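 also: 0% = DMSO wells median and 100% = median of wells with control inhibitor compound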
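Test system – parasite MetRS enzyme · Reagent – substrates ATP, L-methionine and bulk Escherichia coli tRNA · Doses – 11.9 µM compound single dose, 0.9% DMSO · Times – 15 min enzyme-compound preincubation, 2 h reaction, 10 min detection, 25 °C · Signal – Kinase-Glo luminescence, ATP depletion format · Controls – DMSO-only wells as low control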
UCH37 DUB inh – human UCH37 deubiquitinating enzyme inhibition. Q9Y5K5. purified proteasome/UCH37, Ub-AMC cleavage fluorescence. inhibition, % (no concentration beside the values). 330,000 compounds, 0.33% hits. AID 588478;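 active = mean inhibition over replicate wells above about 20%, limit read from the data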;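 also: 0% = compound-free wells with enzyme and 100% = wells lacking proteasome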
Target sequence (Q9Y5K5 whole entry, looked up): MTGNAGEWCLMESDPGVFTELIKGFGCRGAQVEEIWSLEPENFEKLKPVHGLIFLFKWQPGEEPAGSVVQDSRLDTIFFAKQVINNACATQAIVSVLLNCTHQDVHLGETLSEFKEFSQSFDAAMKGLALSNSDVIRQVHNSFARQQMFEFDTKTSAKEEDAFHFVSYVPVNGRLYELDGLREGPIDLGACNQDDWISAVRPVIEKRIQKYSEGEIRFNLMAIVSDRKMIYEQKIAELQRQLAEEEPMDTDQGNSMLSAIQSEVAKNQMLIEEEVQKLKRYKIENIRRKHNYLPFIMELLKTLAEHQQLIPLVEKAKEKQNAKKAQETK
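Material: human UCH37 enzyme supplied as purified proteasome complex / Amount: 0.15 nM proteasome as dispensed / Buffer or medium: pH 7.4 Tris-HCl (50 mM) with ovalbumin, ATP-MgCl2, DTT / Times: preincubation 30 min, reaction 25 min, room temperature / Technique: AMC fluorescence from Ub-AMC cleavage, excitation 355 nm, emission 460 nm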
Rin1-Abl PPI inh – human Rin1-Abl interaction inhibition; P00519+Q13671; TR-FRET Rin1/Abl binding, biochemical; inhibition, % at 7.35 µM; 360,000 compounds, 0.4% hits; AID 588664; in the data active = inhibition above about 5%, passing the limit was not always enough
ATG4B inhibitor – inhibitors of human ATG4B cysteine protease; Q9Y4P1; ATG4B cleavage of LC3-PLA2, NBD-HPC fluorescence, 1 h; inhibition, % at 8.33 µM; 340,000 compounds, 0.51% hits; AID 504462; in the data active = inhibition above about 40%
Target sequence (Q9Y4P1 whole entry, looked up): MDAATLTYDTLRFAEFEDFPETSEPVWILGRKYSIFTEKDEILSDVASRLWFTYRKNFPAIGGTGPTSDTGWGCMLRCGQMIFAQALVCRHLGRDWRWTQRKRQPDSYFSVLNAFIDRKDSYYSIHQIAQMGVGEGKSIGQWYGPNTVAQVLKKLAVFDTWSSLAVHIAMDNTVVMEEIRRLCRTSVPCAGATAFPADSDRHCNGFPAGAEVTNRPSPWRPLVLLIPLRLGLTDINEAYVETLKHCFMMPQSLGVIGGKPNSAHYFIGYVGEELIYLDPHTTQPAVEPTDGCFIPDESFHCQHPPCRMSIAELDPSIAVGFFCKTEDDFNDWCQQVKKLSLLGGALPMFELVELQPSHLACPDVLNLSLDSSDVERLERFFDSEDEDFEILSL
UCH37 confirm – confirmation of human UCH37 deubiquitinating enzyme inhibitors; inhibition, % at 20 µM; Proteasome-bound UCH37, Ub-AMC cleavage fluorescence; 480 compounds, 27% hits; shares compounds with UCH37 DUB inh;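 active = average inhibition over replicates above about 50%, so the earlier screening hit is confirmed, limit read from the data; inactive = the rest, counted as false positives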;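 also: based on cleavage rate fitted by regression over a 30 min kinetic read; 0% = proteasome plus Ub-AMC and 100% = Ub-AMC without proteasome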
Rin1 Abl conf – Rin1-Abl interaction inhibition confirmation | shares compounds with Rin1-Abl PPI inh | TR-FRET Rin1-Abl binding, purified proteins | inhibition, % at 7.35 µM | 1,300 compounds, 49% hits | AID 602124
GFP quencher – quenches GFP fluorescence, counter-screen for Rin1-Abl inhibitors | shares compounds with Rin1-Abl PPI inh | inhibitors/quenchers counterscreen | AID 602125 | 1,300 compounds, 8.5% hits | inhibition, % at 6.75 µM;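 also: ABL1-eGFP fusion protein alone without its partner RIN1-SBP; 0% = protein with vehicle and 100% = wells lacking protein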
GFP quench DR – GFP fluorescence interference dose response; shares compounds with Rin1-Abl PPI inh; GFP fluorescence interference/quenching counterscreen; IC50, µM; 230 tested, under 10 active; AID 602182; call rule not given here;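 also: ABL1-eGFP fusion protein alone without its RIN1 binding partner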
Tb MetRS conf – Trypanosoma brucei MetRS inhibition confirmed. shares compounds with Tb MetRS inh. T. brucei MetRS enzyme, luminescence (ATP depletion). inhibition, % at 11.9 µM. 1,400 compounds, 93% hits; in the data active = inhibition above about 7%
Jurkat tox – counter-screen for T. brucei MetRS inhibitors: Jurkat cell cytotoxicity; shares compounds with Tb MetRS inh; Jurkat cells viability, ATP luminescence; inhibition, % at 8.3 µM; 1,400 compounds, 12% hits; in the data active = inhibition above about 15%;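 also: 0% = vehicle and 100% = reference inhibitor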
TbMetRS FP orth – orthogonal test for Trypanosoma brucei MetRS inhibitors; inhibition, % at 11.9 µM; 1,400 compounds, 44% hits; purified T. brucei MetRS, fluorescence polarization; shares compounds with Tb MetRS inh; AID 651607; in the data active = inhibition above about 17%;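 also: 0% = vehicle wells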
* marks the source's active call; other numbers are inactive results; . = no result given. Rule as the data show it, unless noted: active = inhibition above about 6.5%; inactive = the rest.

SMILES | Tb MetRS inh | UCH37 DUB inh | Rin1-Abl PPI inh | ATG4B inhibitor | Rin1 Abl conf | GFP quencher | others
Clc1ccccc1N1CCN(Cc2ccc3c(c2)OCO3)CC1 | 0 | 0 | 3 | 23 | . | .
COc1ccc(-n2nnnc2C(c2cccc(OC)c2OC)N2CCC(n3c(=O)[nH]c4ccccc43)CC2)cc1 (stereo not given) | -1 | . | 19* | . | 16* | 2
COC(=O)CCCCC1SCC(NC(=O)c2ccccc2)C1Cl (stereo not given) | -1 | 2 | 9.2* | -4 | 14* | -2
O=C(c1ccc2c(c1)OCO2)C1CCCN(Cc2ccc(F)c(F)c2)C1 (stereo not given) | 0 | 5 | -3 | 9 | . | .
N[C@@H]1CC[C@@]2(O)[C@H]3Cc4ccc(O)c5c4[C@@]2(CCN3CC2CC2)C1O5 (stereo not given in full) | 0 | 1 | 1 | -6 | . | .
COC(=O)C1=C(c2ccc(OC(F)(F)F)cc2)C[C@@H]2CC[C@H]1N2C(=O)N1CCCC1 | 0 | 1 | -1 | 12 | . | .
Cn1ncnc2c(=O)n(C)c(=O)nc1-2 | 40* | 100* | 29* | 86* | 48* | 1 | UCH37 confirm=100*;GFP quench DR=>68;Tb MetRS conf=21*;Jurkat tox=87*;TbMetRS FP orth=5
COc1cccc(C(c2nnnn2-c2ccc3c(c2)OCCO3)N2CCC(n3c(=O)[nH]c4ccccc43)CC2)c1OC (stereo not given) | -1 | . | 20* | . | 19* | -1 | GFP quench DR=>68
c1cc2c(cc1N1CCCCC1)CNCc1cnnn1-2 | -1 | . | 5 | . | . | .
CCC(C)NC(=O)c1c(N)n(CC2CCCO2)c2nc3ccccc3nc12 (stereo not given) | 0 | -314 | 5.7* | -34 | 3 | -1
O=C1NC(=O)N(Cc2ccc(F)cc2)C(=O)/C1=C\C=C\c1ccco1 | 0 | -4 | 1 | 9 | . | .
CNCC(O)c1ccc(O)cc1 (stereo not given) | 0 | 1 | 0 | -10 | . | .
COP(=O)(OC)C(NS(=O)(=O)c1ccccc1)C(Cl)(Cl)Cl (stereo not given) | -1 | 6 | 8.0* | 6 | 0 | -1
Cc1ccc(CN2CCN(C)CC2)c(C)c1 | -1 | 1 | -6 | 0 | . | .
COC(=O)C(O)(c1ccc(NC(=O)c2ccccc2)cc1)C(F)(F)F (stereo not given) | -1 | 2 | 1 | -2 | . | .
O=C1NC(=O)C(Nc2ccccc2)C(=O)N1 | 0 | 64* | 8 | -3 | . | . | UCH37 confirm=-4
CN1C(=O)C(Cc2cccc3ccccc23)C(=O)N(C)C1=O | -1 | 40* | 0 | 0 | . | . | UCH37 confirm=2
Cc1ccccc1C(O)(Cc1ccccc1)C1CN2CCC1CC2 (stereo not given) | -2 | 2 | 2 | -9 | . | .
CN(C)c1ccc(C=C2C(=O)NC(=O)NC2=O)cc1[N+](=O)[O-] | 1 | 8 | -10 | -2 | . | .
CCCN1CCc2cc(O)cc3c2[C@H]1Cc1ccc(O)c(O)c1-3 | 0 | 1 | 11* | -8 | 12* | 8.6*
CCOc1ccc(N2C(=O)/C(=C/c3ccco3)C(=O)NC2=S)cc1 | 0 | 29* | 2 | 81* | . | . | UCH37 confirm=99*
CCCCn1c(NC(=O)c2ccc(Br)o2)c(C(=O)OCC)c2nc3ccccc3nc21 | 3 | . | 7.3* | 28 | 5 | 1
COc1ccc(-n2nnnc2C(C2CC2)N2CCC(n3c(=O)[nH]c4ccccc43)CC2)cc1 (stereo not given) | 0 | . | 20* | . | 24* | 0 | GFP quench DR=>67
CC(C)CCNC(=O)c1c(N)n(CC2CCCO2)c2nc3ccccc3nc12 (stereo not given) | 1 | -350 | 8 | 9 | . | .
O=C(N=Nc1c(O)[nH]c(=O)[nH]c1=O)C1COc2ccccc2O1 (stereo not given) | 0 | 32* | 2 | -14 | . | . | UCH37 confirm=5
SMILES | Tb MetRS inh | UCH37 DUB inh | Rin1-Abl PPI inh | ATG4B inhibitor | Rin1 Abl conf | GFP quencher | others
Cc1ccc(N2C(=O)NC(=O)/C(=C/C=C/c3ccco3)C2=O)cc1 | -1 | 3 | 6.2* | 7 | 3 | 0
C[N+]1(C)C2CCC1CC(OC(=O)C(CO)c1ccccc1)C2 (stereo not given) | 0 | 2 | 1 | -5 | . | .
O=c1[nH]c2ccccc2n1C1CCN(C(c2nnnn2-c2ccc3c(c2)OCCO3)C2CC2)CC1 (stereo not given) | 0 | . | 17* | . | 20* | 1 | GFP quench DR=>68
COC(=O)C1=C(c2cccc(C#N)c2)C[C@@H]2CC[C@H]1N2C(=O)NCc1cccc2ccccc12 | 0 | 47* | 0 | -13 | . | . | UCH37 confirm=13
CCOc1ccc(-n2c(O)c(C=Nc3ccc(N4CCOCC4)cc3)c(=O)[nH]c2=O)cc1 | 0 | 45* | 3 | -9 | . | . | UCH37 confirm=12
CN1C(=O)C(=Cc2ccc(N3CCOCC3)o2)C(=O)N(C)C1=O | 0 | 30* | -18 | 6 | . | . | UCH37 confirm=24
Cc1ccc(-c2nn(Cc3ccccc3)cc2C(=O)O)cc1 | -1 | 2 | 5 | -3 | . | .
O=C1NC(=O)N(c2ccc3c(c2)OCO3)C(=O)/C1=C\c1ccc(N2CCCCC2)o1 | 0 | 29* | -18 | -3 | . | . | UCH37 confirm=44
O=c1[nH]c(=S)n(C2CC2)c(O)c1C=NCCN1CCOCC1 | -1 | 9 | -3 | 1 | . | .
CC(Cc1ccc(O)cc1)NCC(O)c1ccc(O)c(O)c1 (stereo not given) | 0 | . | 14* | . | 9.3* | 4
COc1ccc(-n2nnnc2C(c2ccccc2)N2CCC(n3c(=O)[nH]c4ccccc43)CC2)cc1 (stereo not given) | -1 | . | 7 | . | . | .
COP(=O)(OC)C(Nc1ccccn1)c1ccccc1 (stereo not given) | -1 | 4 | -4 | -8 | . | .
COC(=O)C1=C(c2ccc(F)cc2F)C[C@@H]2CC[C@H]1N2C(=O)N1CCCC1 | 0 | -1 | 0 | -3 | . | .
